Reference: ChEMBL document CHEMBL1124660, “Synthesis and in vitro aldose reductase inhibitory activity of compounds containing an N-acylglycine moiety” (J Med Chem, 1989)

Assays:
[1] = biological target: T1, Aldo-keto reductase family 1 member B1 (Rattus norvegicus, UniProt P07943); experiment: Inhibition of aldose reductase from rat lens. Value ranges from 1.5 - 16
Outline: (§1)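 Rat lens aldose reductase was the 40% ammonium sulfate supernatant. Assay at 30 °C in 0.1 M phosphate, pH 6.2, with 0.104 mM NADPH and 10 mM DL-glyceraldehyde, following NADPH decrease at 340 nm over 3.0 min. At least four inhibitor concentrations, three or more determinations each.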

[2] = biological target: T1, Aldo-keto reductase family 1 member B1; experiment: Inhibition of aldose reductase from rat lens. Value ranges from 4.9 - 23; outline: as §1
[3] = biological target: T1, Aldo-keto reductase family 1 member B1; experiment: Inhibition of aldose reductase from rat lens. Value ranges from 6 - 14; outline: as §1
[4] = biological target: T1, Aldo-keto reductase family 1 member B1; experiment: Inhibition of aldose reductase from rat lens. Value ranges from 1.0 - 34; outline: as §1
[5] = biological target: T1, Aldo-keto reductase family 1 member B1; experiment: Inhibition of aldose reductase from rat lens. Value ranges from 0.15 - 3.3; outline: as §1
[6] = biological target: T1, Aldo-keto reductase family 1 member B1; experiment: Inhibition of aldose reductase from rat lens. Value ranges from 7 - 130; outline: as §1
[7] = biological target: Aldo-keto reductase family 1 member B1 (Rattus norvegicus) (UniProt P07943); experiment: Compound was evaluated at 100 uM for the ability to inhibit partially purified aldose reductase obtained from rat lens
Outline: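 Enzyme: 40%-saturation ammonium sulfate supernatant from homogenized rat lenses, diluted so the control rate was about 0.0100 absorbance/min. Reaction at 30 °C in 0.1 M phosphate, pH 6.2, with 0.104 mM NADPH and 10 mM DL-glyceraldehyde, started by substrate. NADPH loss was read at 340 nm for 3.0 min after a 1.0 min lag. Percent inhibition at 100 µM was taken against the substrate-only control.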

[8] = biological target: T1, Aldo-keto reductase family 1 member B1; experiment: Inhibition of aldose reductase from rat lens. Value ranges from 0.6 - 47; outline: as §1
[9] = biological target: T1, Aldo-keto reductase family 1 member B1; experiment: Inhibition of aldose reductase from rat lens. Value ranges from 0.1 - 7; outline: as §1
[10] = biological target: T1, Aldo-keto reductase family 1 member B1; experiment: Inhibition of aldose reductase from rat lens. Value ranges from 10 - 130; outline: as §1
[11] = biological target: T1, Aldo-keto reductase family 1 member B1; experiment: Inhibition of aldose reductase from rat lens. Value ranges from 5 - 97; outline: as §1
[12] = biological target: T1, Aldo-keto reductase family 1 member B1; experiment: Inhibition of aldose reductase from rat lens. Value ranges from 0.02 -0.64; outline: as §1
[13] = biological target: T1, Aldo-keto reductase family 1 member B1; experiment: Inhibition of aldose reductase from rat lens. Value ranges from 32 - 110; outline: as §1
[14] = biological target: T1, Aldo-keto reductase family 1 member B1; experiment: Inhibition of aldose reductase from rat lens. Value ranges from 8.5 - 410; outline: as §1
[15] = biological target: T1, Aldo-keto reductase family 1 member B1; experiment: Inhibition of aldose reductase from rat lens. Value ranges from 50 - 650; outline: as §1
[16] = biological target: T1, Aldo-keto reductase family 1 member B1; experiment: Inhibition of aldose reductase from rat lens. Value ranges from 17 - 720; outline: as §1
[17] = biological target: T1, Aldo-keto reductase family 1 member B1; experiment: Inhibition of aldose reductase from rat lens. Value ranges from 35-160; outline: as §1
[18] = biological target: T1, Aldo-keto reductase family 1 member B1; experiment: Inhibition of aldose reductase from rat lens. Value ranges from 10 - 42; outline: as §1
[19] = biological target: T1, Aldo-keto reductase family 1 member B1; experiment: Inhibition of aldose reductase from rat lens. Value ranges from 140 - 580; outline: as §1
[20] = biological target: T1, Aldo-keto reductase family 1 member B1; experiment: Inhibition of aldose reductase from rat lens. Value ranges from 25-64; outline: as §1
[21] = biological target: T1, Aldo-keto reductase family 1 member B1; experiment: Inhibition of aldose reductase from rat lens. Value ranges from 3 - 300; outline: as §1
[22] = biological target: T1, Aldo-keto reductase family 1 member B1; experiment: Inhibition of aldose reductase from rat lens. Value ranges from 20 - 160; outline: as §1
[23] = biological target: T1, Aldo-keto reductase family 1 member B1; experiment: Inhibition of aldose reductase from rat lens. Value ranges from 300 - 2000; outline: as §1
[24] = biological target: T1, Aldo-keto reductase family 1 member B1; experiment: Inhibition of aldose reductase from rat lens. Value ranges from 7 - 33; outline: as §1
[25] = biological target: T1, Aldo-keto reductase family 1 member B1; experiment: Inhibition of aldose reductase from rat lens. Value ranges from 9 - 69; outline: as §1
[26] = biological target: T1, Aldo-keto reductase family 1 member B1; experiment: Inhibition of aldose reductase from rat lens. Value ranges from 16 - 360; outline: as §1
[27] = biological target: T1, Aldo-keto reductase family 1 member B1; experiment: Inhibition of aldose reductase from rat lens. Value ranges from 10 - 520; outline: as §1
[28] = biological target: T1, Aldo-keto reductase family 1 member B1; experiment: Inhibition of aldose reductase from rat lens. Value ranges from 0.5 - 16; outline: as §1
[29] = biological target: T1, Aldo-keto reductase family 1 member B1; experiment: Inhibition of aldose reductase from rat lens. Value ranges from 0.3 - 2.3; outline: as §1
[30] = biological target: T1, Aldo-keto reductase family 1 member B1; experiment: Inhibition of aldose reductase from rat lens. Value ranges from 10 - 1300; outline: as §1
[31] = biological target: T1, Aldo-keto reductase family 1 member B1; experiment: Inhibition of aldose reductase from rat lens. Value ranges from 40 - 680; outline: as §1
[32] = biological target: T1, Aldo-keto reductase family 1 member B1; experiment: Inhibition of aldose reductase from rat lens. Value ranges from 280 - 490; outline: as §1
[33] = biological target: T1, Aldo-keto reductase family 1 member B1; experiment: Inhibition of aldose reductase from rat lens. Value ranges from 110 - 430; outline: as §1
[34] = biological target: T1, Aldo-keto reductase family 1 member B1; experiment: Inhibition of aldose reductase from rat lens. Value ranges from 300 - 1100; outline: as §1

Work on `O=C(O)CN(C(=O)c1ccccc1)c1ccc(Cl)cc1` yielded an IC50 [1] of 5 µM.
`O=C(O)Cn1c(=O)c2ccccc2c2ccccc21` gave an IC50 [2] of 10.7 µM.
`O=C(O)CN(C(=O)c1ccccc1)c1ccccc1` gave an IC50 [3] of 9.5 µM.
`O=C(O)CN(C(=O)c1cccc2ccccc12)c1ccccc1` was tested, and the IC50 [4] was 5.8 µM.
With `O=C(O)CN1C(=O)c2cccc3cccc1c23` the IC50 [5] was 0.67 µM.
`COc1ccc(N(CC(=O)O)C(C)=O)cc1` showed an IC50 [6] of 80 µM.
`Nc1ccc(C(=O)NCC(=O)O)cc1` gave an inhibition [7] of 22%.
`CC(NC(=O)c1ccccc1)C(=O)O` (stereo not drawn) was tested, and the inhibition [7] was 14%.
Work on `CC(=O)N(CC(=O)O)c1ccc([N+](=O)[O-])cc1` yielded an IC50 [8] of 5.8 µM.
`COc1ccc(N(CC(=O)O)C(=O)c2ccccc2)cc1` gave an IC50 [9] of 0.96 µM.
With `CC(=O)N(CC(=O)O)c1ccc(O)cc1` the IC50 [10] was 34 µM.
Molecule `CC(=O)N(CC(=O)O)c1ccccc1` has an IC50 [11] of 21 µM.
In the case of `O=C(O)CN(C(=O)c1cccc([N+](=O)[O-])c1)c1ccc([N+](=O)[O-])cc1`, the IC50 [12] is reported as 0.13 µM.
In the case of `O=C(O)CNC(=O)c1ccccc1[N+](=O)[O-]`, the IC50 [13] is reported as 58 µM.
With `O=C(O)Cn1c(=O)c2ccccc2c(=O)c2ccccc21` the IC50 [14] was 65 µM.
`O=C(O)CN(C(=O)c1ccccc1)c1cccc2ccccc12` was tested, and the IC50 [15] was 230 µM.
Molecule `CC(=O)N(c1ccc(Cl)cc1)C(C)C(=O)O` (stereo not drawn) has an IC50 [16] of 110 µM.
For `CC(=O)N(CC(=O)O)c1cccc(C)c1`, the inhibition [7] was 10%.
Molecule `COc1ccc(C(=O)NCC(=O)O)cc1` has an IC50 [17] of 71 µM.
`CC(=O)N(CC(=O)O)c1cccc([N+](=O)[O-])c1` was tested, and the IC50 [18] was 27 µM.
Molecule `O=C(O)CNC(=O)c1cccc([N+](=O)[O-])c1` has an inhibition [7] of 32%.
`O=C(O)CNC(=O)c1ccc([N+](=O)[O-])cc1` gave an IC50 [19] of 280 µM.
For `CC(=O)N(CC(=O)O)c1cccc2ccccc12`, the inhibition [7] was 20%.
`O=C(O)CNC(=O)c1ccc2ccccc2c1` was tested, and the IC50 [20] was 40 µM.
With `O=C(O)CNC(=O)c1ccccc1Cl` the IC50 [21] was 31 µM.
Work on `CC(=O)N(CC(=O)O)c1ccc(N)cc1` yielded an IC50 [22] of 55 µM.
In the case of `COc1ccc(N(C(C)=O)C(C)C(=O)O)cc1` (stereo not drawn), the IC50 [23] is reported as 950 µM.
`CC(=O)N(CC(=O)O)c1ccc(C)cc1` was tested, and the IC50 [24] was 15 µM.
Work on `CC(=O)N(CC(=O)O)c1ccc(Cl)cc1` yielded an IC50 [25] of 25 µM.
`Nc1cccc(C(=O)NCC(=O)O)c1` gave an inhibition [7] of 36%.
`COc1ccc(C(=O)NC(C)C(=O)O)cc1` (stereo not drawn) was tested, and the inhibition [7] was 38%.
Molecule `CC(=O)N(c1ccc(C)cc1)C(C)C(=O)O` (stereo not drawn) has an IC50 [26] of 128 µM.
In the case of `O=C(O)CN1C(=O)c2ccccc2CCc2ccccc21`, the IC50 [27] is reported as 79 µM.
`Cc1ccc(N(CC(=O)O)C(=O)c2ccccc2)cc1` showed an IC50 [28] of 3 µM.
In the case of `Nc1ccccc1C(=O)NCC(=O)O`, the inhibition [7] is reported as 16%.
Molecule `O=C(O)CN(C(=O)c1ccccc1)c1cccc([N+](=O)[O-])c1` has an IC50 [29] of 0.86 µM.
For `CC(=O)N(CC(=O)O)c1ccccc1C`, the inhibition [7] was 14%.
With `CC(=O)N(c1ccccc1)C(C)C(=O)O` (stereo not drawn) the IC50 [30] was 200 µM.
Molecule `Cc1ccc(C(=O)NC(C)C(=O)O)cc1` (stereo not drawn) has an inhibition [7] of 19%.
With `O=C(O)CN(C(=O)c1ccccc1)c1ccc2ccccc2c1` the IC50 [31] was 220 µM.
Molecule `O=C(O)CNC(=O)c1ccccc1` [HIPPURIC ACID] has an IC50 [32] of 330 µM.
Work on `Cc1ccc(C(=O)NCC(=O)O)cc1` yielded an IC50 [33] of 220 µM.
`O=C(O)CNC(=O)c1ccc(Cl)cc1` [4-CHLOROHIPPURIC ACID] was tested, and the IC50 [34] was 550 µM.
